According to ChEMBL document CHEMBL1123485, “A lymphotropic prodrug of L-dopa: synthesis, pharmacological properties, and pharmacokinetic behavior of 1,3-dihexadecanoyl-2-[(S)-2-amino-3-(3,4-dihydroxyphenyl)prop anoyl] propane-1,2,3-triol” (J Med Chem, 1986):
Where “and” joins values, the source holds several entries; their conditions need not be identical. Equal values may be shown once.

Assays:
[1] = system: Rattus norvegicus; experiment: Peak plasma concentration expresses the ability of compound for the release of L-Dopa in the plasma of rat after oral administration of 0.5 mmol/kg; conditions: in vivo
[2] = Time of maximum L-Dopa plasma concentration was measured in mouse ofter oral administration of the compound; conditions: in vivo
[3] = Peak plasma concentration expresses the ability of compound for the release of L-Dopa in the plasma of monkey after oral administration of 0.5 mmol/kg; conditions: simiiformes, in vivo
[4] = Time of maximum L-Dopa plasma concentration was measured in monkey ofter oral administration of the compound; format: ADME, organism-based; conditions: simiiformes, in vivo
Summary of the method: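 A single male Cynomolgus monkey (2.7 kg) was fasted 12 h and given 0.5 mmol/kg orally. Blood was drawn from the femoral vein, and plasma L-Dopa and dopamine were assayed by HPLC with fluorometric detection. Cmax is the peak plasma concentration (nmol/mL); tmax is the time of that peak (min).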

[5] = system: Mus musculus; experiment: Peak plasma concentration expresses the ability of compound for the release of dopamine in the plasma of mouse after oral administration of […]; format: ADME, organism-based; design: route oral; conditions: in vivo
Summary of the method: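 Male NMRI mice (20–25 g), five per time point and compound, received 0.5 mmol/kg orally. They were decapitated at 10, 20 and 30 min and 1–6 h. Blood was collected, deproteinized with perchloric acid and assayed for L-Dopa and dopamine by HPLC with fluorometric detection. Cmax is given in nmol/mL and tmax in min.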

[6] = system: Rattus norvegicus; experiment: Time of maximum dopamine plasma concentration was measured in rat ofter oral administration of the compound; format: ADME, organism-based; conditions: in vivo
Summary of the method: (§1)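 Overnight-fasted male Wistar rats (230–250 g), five per compound, received 0.5 mmol/kg orally. Tail-vessel blood was sampled at 10, 20 and 30 min and 1–6 h. Plasma was deproteinized with perchloric acid and centrifuged, then L-Dopa and dopamine were measured by reversed-phase HPLC with fluorometric detection, quantified by peak area. Cmax (nmol/mL) and tmax (min) were taken from the mean curves.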

[7] = Peak plasma concentration expresses the ability of compound for the release of dopamine in the plasma of monkey after oral administration of 0.5 mmol/kg; conditions: simiiformes, in vivo
[8] = system: Rattus norvegicus; experiment: Peak plasma concentration expresses the ability of compound for the release of dopamine in the plasma of rat after oral administration of 0.5 mmol/kg; conditions: in vivo
[9] = system: Rattus norvegicus; experiment: Time of maximum L-Dopa plasma concentration was measured in rat ofter oral administration of the compound; format: ADME, organism-based; conditions: in vivo
Summary of the method: as §1

[10] = system: Mus musculus; experiment: Peak plasma concentration expresses the ability of compound for the release of L-Dopa in the plasma of mouse after oral administration of 0.5 mmol/kg; conditions: in vivo

Cmax [1] | T max [2] | Cmax [3] | T max [4] | Cmax [5] | T max [6] | Cmax [7] | Cmax [8] | T max [9] | Cmax [10] | Compound
24.6 nM ml-1 | 2 h | 18.3 nM ml-1 | 1.83 h | 1.6 nM ml-1 and 3.54 nM ml-1 | 4 h and 2.5 h | 6.1 nM ml-1 | 17.1 nM ml-1 | 3 h | – | CCCCCCCCCCCCCCCC(=O)OCC(COC(=O)CCCCCCCCCCCCCCC)OC(=O)C(N)Cc1ccc(O)c(O)c1 (centres undefined)
16.2 nM ml-1 | 0.5 h | 9.5 nM ml-1 | – | – | – | 8.1 nM ml-1 | – | – | 1.12 nM ml-1 | N[C@@H](Cc1ccc(O)c(O)c1)C(=O)O [LEVODOPA]
